Assay results reported in ChEMBL document CHEMBL3085659, “Synthesis, antiproliferative and apoptosis-inducing activity of thiazolo[5,4-d]pyrimidines” (Eur J Med Chem, 2013).

How the values were obtained:
[1] = test system: A-431; assay: Antiproliferative activity against human A431 cells after 48 hrs by SRB assay; type: functional, cell-based; settings: A-431, 48 h
[2] = test system: A-431; assay: Antiproliferative activity against human A431 cells assessed as growth inhibition at 10 uM after 48 hrs by SRB assay; type: functional; settings: A-431, 48 h, read-out: GI
[3] = test system: T98G; assay: Antiproliferative activity against human T98G cells after 48 hrs by SRB assay; type: functional, cell-based
[4] = test system: HL-60; assay: Antiproliferative activity against human HL60 cells assessed as growth inhibition at 10 uM after 48 hrs by SRB assay; type: functional; settings: HL-60, 48 h, read-out: GI
[5] = test system: A549; assay: Induction of apoptosis in human A549 cells assessed as reduction of procaspase-3 expression after 24 hrs by Western blot analysis; type: functional, cell-based
In short: (§1)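 Cells treated 24 h (HL-60 at 5, 20, 30 µM; A549 at 1, 3, 10 µM); RIPA lysates, 70 µg protein resolved by SDS-PAGE, transferred to PVDF, blocked in 5% milk, probed for PARP-1 and procaspase-3 with HRP secondaries, ECL detection.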

[6] = test system: A549; assay: Induction of apoptosis in human A549 cells at 10 uM after 24 hrs using propidium iodide staining by flow cytometry (reference value: 7%); type: functional
In short: (§2)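 A549 at 1.2 × 10^5 cells/ml in six-well plates exposed 24 h to 1, 3 or 10 µM; PBS-washed, fixed overnight in 70% ethanol, RNase (100 µg/ml) digestion 45 min at 37 °C, propidium iodide staining; flow cytometric DNA content gives sub-G1 (apoptotic), G1, S and G2-M fractions versus untreated cells.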

[7] = Antiproliferative activity against human MIAPaCa2 cells assessed as growth inhibition at 10 uM after 48 hrs by SRB assay; type: functional; settings: MIA PaCa-2, 48 h, read-out: GI
[8] = test system: T47D; assay: Antiproliferative activity against human T47D cells assessed as growth inhibition at 10 uM after 48 hrs by SRB assay; type: functional; settings: read-out: GI
[9] = Antiproliferative activity against human NCI-H322 cells after 48 hrs by SRB assay; type: functional, cell-based; settings: NCI-H322, 48 h
[10] = test system: A549; assay: Induction of apoptosis in human A549 cells at 1 uM after 24 hrs using propidium iodide staining by flow cytometry (reference value: 7%); type: functional; in short: as §2
[11] = test system: A549; assay: Antiproliferative activity against human A549 cells assessed as growth inhibition at 10 uM after 48 hrs by SRB assay; type: functional; settings: A549, 48 h, read-out: GI
[12] = test system: A549; assay: Induction of apoptosis in human A549 cells assessed as nuclear condensation, membrane blebbing and formation of apoptotic bodies after 24 hrs using DAPI staining by fluorescence microscopic analysis; type: functional, cell-based
In short: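 A549 (1.5 × 10^5 cells/ml) treated 24 h at 1, 3, 5, 10 µM; trypsinized, methanol-fixed 20 min at −20 °C, DAPI (1 µg/ml) 20 min at 37 °C; nuclei scored by UV fluorescence microscopy at 40× for condensation, blebbing, apoptotic bodies; paclitaxel 1 µM positive control, untreated cells as reference.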

[13] = test system: A549; assay: Cell cycle arrest in human A549 cells assessed as accumulation at G2 phase at 3 uM after 24 hrs using propidium iodide staining by flow cytometry (reference value: 1%); type: functional; in short: as §2
[14] = test system: A549; assay: Cell cycle arrest in human A549 cells assessed as accumulation at S phase at 1 uM after 24 hrs using propidium iodide staining by flow cytometry (reference value: 40%); type: functional; in short: as §2
[15] = test system: A549; assay: Cell cycle arrest in human A549 cells assessed as accumulation at G2 phase at 1 uM after 24 hrs using propidium iodide staining by flow cytometry (reference value: 1%); type: functional; in short: as §2
[16] = test system: T98G; assay: Antiproliferative activity against human T98G cells assessed as growth inhibition at 10 uM after 48 hrs by SRB assay; type: functional; settings: read-out: GI
[17] = test system: A549; assay: Cell cycle arrest in human A549 cells assessed as accumulation at G2 phase at 10 uM after 24 hrs using propidium iodide staining by flow cytometry (reference value: 1%); type: functional; in short: as §2
[18] = test system: A549; assay: Cell cycle arrest in human A549 cells assessed as accumulation at G1 phase at 10 uM after 24 hrs using propidium iodide staining by flow cytometry (reference value: 59%); type: functional; in short: as §2
[19] = test system: A549; assay: Cell cycle arrest in human A549 cells assessed as accumulation at G1 phase at 1 uM after 24 hrs using propidium iodide staining by flow cytometry (reference value: 59%); type: functional; in short: as §2
[20] = test system: A549; assay: Induction of apoptosis in human A549 cells at 3 uM after 24 hrs using propidium iodide staining by flow cytometry (reference value: 7%); type: functional; in short: as §2
[21] = test system: A549; assay: Cell cycle arrest in human A549 cells assessed as accumulation at S phase at 10 uM after 24 hrs using propidium iodide staining by flow cytometry (reference value: 40%); type: functional; in short: as §2
[22] = test system: A549; assay: Induction of apoptosis in human A549 cells assessed as cleavage of PARP1 after 24 hrs by Western blot analysis; type: functional, cell-based; in short: as §1
[23] = Antiproliferative activity against human NCI-H322 cells assessed as growth inhibition at 10 uM after 48 hrs by SRB assay; type: functional; settings: NCI-H322, 48 h, read-out: GI
[24] = test system: A549; assay: Cell cycle arrest in human A549 cells assessed as accumulation at S phase at 3 uM after 24 hrs using propidium iodide staining by flow cytometry (reference value: 40%); type: functional; in short: as §2
[25] = test system: A549; assay: Antiproliferative activity against human A549 cells after 48 hrs by SRB assay; type: functional, cell-based; settings: A549, 48 h
[26] = test system: A549; assay: Cell cycle arrest in human A549 cells assessed as accumulation at G1 phase at 3 uM after 24 hrs using propidium iodide staining by flow cytometry (reference value: 59%); type: functional; in short: as §2
[27] = test system: PC-3; assay: Antiproliferative activity against human PC3 cells assessed as growth inhibition at 10 uM after 48 hrs by SRB assay; type: functional; settings: PC-3, 48 h, read-out: GI

In the case of CCN(CC)c1ncnc2sc(Nc3ccc(Cl)cc3)nc12, the IC50 [1] is reported as 3.1 µM, the inhibition of growth at 10 µM [2] is reported as 82% and the IC50 [3] is reported as 3.4 µM. The inhibition of growth at 10 µM [4] was 22%, the Activity [5] was “Dose-dependent effect” and the Activity [6] was 53%. It also gave an inhibition of growth at 10 µM [7] of 14%, an inhibition of growth at 10 µM [8] of 18% and an IC50 [9] of 7.1 µM. For the same compound, the Activity [10] was 22%, the inhibition of growth at 10 µM [11] was 81% and the Activity [12] was “Dose-dependent effect”. For the same compound, the Activity [13] was 4%, the Activity [14] was 44% and the Activity [15] was 1%. It also gave an inhibition of growth at 10 µM [16] of 74%, an Activity [17] of 26% and an Activity [18] of 31%. It also gave an Activity [19] of 55%, an Activity [20] of 44% and an Activity [21] of 43%. The Activity [22] was “Dose-dependent effect”, the inhibition of growth at 10 µM [23] was 57% and the Activity [24] was 31%. For the same compound, the IC50 [25] was 1.4 µM, the Activity [26] was 65% and the inhibition of growth at 10 µM [27] was 22%.
